In ChEMBL document CHEMBL1135298, “Induction of apoptosis by aryl-substituted diamines: role of aromatic group substituents and distance between nitrogens” (Bioorg Med Chem Lett, 2002):
pIC50: −log10 of the molar value.

Legend:
PC-3 [1] = assay: Inhibition of human prostate cancer cell line PC-3 growth; assay type: functional, cell-based
MDA-MB-231 [2] = assay: Inhibition of human breast cancer cell line MDA-MB-231 growth; assay type: functional, cell-based
MDA-MB-231 [3] = assay: Compound was evaluated for cytotoxic activity against human breast cancer cell line MDA-MB-231; assay type: functional, cell-based
How it was run: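 MDA-MB-231 grown in medium with 1 mM aminoguanidine, 50 U/mL penicillin, 50 µg/mL streptomycin, 10% FBS and 2 mM L-glutamine. Drug added 24 h after plating, cells grown a further 72 h. Cell number by MTS; IC50 (µM), some values as mean ± error (n).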

PC-3 [4] = assay: Compound was evaluated for cytotoxic activity against human prostate cancer cell line PC-3; assay type: functional, cell-based
A-375 = assay: Compound was evaluated for cytotoxic activity against human melanoma cell line A375; assay type: functional, cell-based
How it was run: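 A375 melanoma medium contained 1 mM aminoguanidine, penicillin/streptomycin, 10% FBS, 1 mM sodium pyruvate and 2 mM L-glutamine.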

T47D = assay: Compound was evaluated for cytotoxic activity against the following human cancer cell Breast cancer cell line T47 D; assay type: functional, cell-based
How it was run: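 T47.D in RPMI 1640 with 1 mM aminoguanidine, penicillin/streptomycin, 10% FBS, 1 mM sodium pyruvate, 2 mM L-glutamine and 0.4% insulin.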

SK-MEL-5 = assay: Compound was evaluated for cytotoxic activity against human melanoma cell line SK-Mel-5; assay type: functional, cell-based
How it was run: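 SK-Mel-5 maintained in EMEM supplemented with 1 mM aminoguanidine, 50 U/mL penicillin, 50 µg/mL streptomycin and 10% FBS.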

Nucleic Acid [5] = assay: ability to interact with DNA was assessed by a DNA/ethidium bromide dye displacement assay, expressed as DC50 for polydAdT; assay type: nucleic-acid assay
How it was run: (§1)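 Ethidium displacement run by an adapted literature method: 2.5 µM polydAdT with 1.5 µM ethidium bromide in 3.75 mM Tris/NaCl, pH 8.0. Compound added to the DNA–dye complex; DC50 reported.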

MES-SA = assay: Compound was evaluated for cytotoxic activity against the following human cancer cell Uterine cancer cell line Mes-SA; assay type: functional, cell-based
How it was run: (§2)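 SK-OV-3, Mes-SA and multidrug-resistant Mes-SA/Dx5 cultured in McCoy's 5A with 1 mM aminoguanidine, penicillin/streptomycin and 10% FBS.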

SK-OV-3 = assay: Compound was evaluated for cytotoxic activity against human ovarian cancer cell line SK-OV-3; assay type: functional, cell-based; how it was run: as §2
[6] = system: Mes-SA/Dx5 (Homo sapiens); assay: Compound was evaluated for cytotoxic activity against the following human cancer cell MDR Uterine cancer cell line Mes-SA/Dx5
Nucleic Acid [7] = assay: Ability to interact with DNA was assessed by a DNA/ethidium bromide dye displacement assay, expressed as DC50 for polydAdT; assay type: nucleic-acid assay; how it was run: as §1

Row | Compound | pIC50 (PC-3 [1]) | pIC50 (MDA-MB-231 [2]) | other results
1 | N#Cc1cccc(CNCCCCNCc2cccc(C#N)c2)c1 | 5.00 | 4.38 | 
2 | c1ccc(N(c2ccccc2)c2ccc(CNCCCCNCc3ccc(N(c4ccccc4)c4ccccc4)cc3)cc2)cc1 |  |  | pIC50 (MDA-MB-231 [3]): 6.21; pIC50 (PC-3 [4]): 6.22; pIC50 (A-375): 6.40; pIC50 (T47D): 6.19; pIC50 (SK-MEL-5): 6.03; DC50 (Nucleic Acid [5]): 9.4 µM; pIC50 (MES-SA): 6.19; pIC50 (SK-OV-3): 6.17; pIC50 [6]: 6.21
3 | c1cc(CNCc2cccc3ccccc23)cc(CNCc2cccc3ccccc23)c1 | 4.70 | 4.72 | 
4 | NCCCCNCc1ccc([N+](=O)[O-])cc1 | 4.30 | 3.70 | 
5 | NCCCCNCc1ccccc1 | 3.68 | < 3.52 | 
6 | CN(C)c1ccc(CNCCCCNCc2ccc(N(C)C)cc2)cc1 | 4.25 | 3.71 | 
7 | c1ccc2c(CNCc3ccc(CNCc4cccc5ccccc45)cc3)cccc2c1 | 4.85 | 5.15 | 
8 | c1ccc2c(CNCCCCNCc3cccc4ccccc34)cccc2c1 |  |  | pIC50 (MDA-MB-231 [3]): 5.04; pIC50 (PC-3 [4]): 5.00; DC50 (Nucleic Acid [7]): 8.7 µM; pIC50 (A-375): 5.27; pIC50 (T47D): 5.19; pIC50 (SK-MEL-5): 5.34; pIC50 (MES-SA): 5.00; pIC50 (SK-OV-3): 5.07; pIC50 [6]: 5.14
9 | c1ccc(-c2ccc(CNCCCCNCc3ccc(-c4ccccc4)cc3)cc2)cc1 |  |  | pIC50 (MDA-MB-231 [3]): 5.72; pIC50 (PC-3 [4]): 6.11; pIC50 (A-375): 6.23; pIC50 (SK-OV-3): 6.13
10 | N#Cc1ccc(CNCCCCNCc2ccc(C#N)cc2)cc1 | 4.66 | 4.08 | 
11 | [N-]=[N+]=Nc1cccc(CNCCCCNCc2cccc(N=[N+]=[N-])c2)c1 | 4.82 | 4.72 | 
12 | Clc1ccc(CNCCCCNCc2ccc(Cl)c(Cl)c2)cc1Cl | 4.70 | 4.19 | 
13 | O=[N+]([O-])c1ccc(CNCCCCNCc2ccc([N+](=O)[O-])cc2)cc1 | 3.84 | 3.69 | 
14 | c1ccc2c(CCNCCCCNCCc3cccc4ccccc34)cccc2c1 | 4.43 | 4.60 | 
15 | NCCCCNCc1cccc2ccccc12 | 3.68 | < 3.52 | 
16 | c1cc2c(cc1CNCCCCNCc1ccc3c(c1)OCO3)OCO2 | 4.25 | 4.15 | 
17 | COc1cc(CNCCCCNCc2cc(OC)c(OC)c(OC)c2)cc(OC)c1OC | 4.24 | 4.24 | 
18 | c1ccc2c(CNCCCCNCc3c[nH]c4ccccc34)c[nH]c2c1 | 4.29 | 4.11 | 
19 | Nc1ccccc1CNCCCCNCc1ccccc1N | 4.01 | 3.84 | 
20 | Nc1cccc(CNCCCCNCc2cccc(N)c2)c1 | < 3.52 | < 3.52 | 
21 | O=[N+]([O-])c1ccccc1CNCCCCNCc1ccccc1[N+](=O)[O-] | 4.64 | 4.21 | 
22 | Cn1cc(NC(=O)c2cc(NC(=O)c3cc(NC=O)cn3C)cn2C)cc1C(=O)NCCC(=N)N [STALLIMYCIN] |  |  | DC50 (Nucleic Acid [5]): 44 µM

Further molecules by rising pIC50 (PC-3 [1]), results first:

Row | pIC50 (PC-3 [1]) | pIC50 (MDA-MB-231 [2]) | Compound | other results
23 | 5.05 | 4.74 | O=[N+]([O-])c1cccc(CNCCCCNCc2cccc([N+](=O)[O-])c2)c1 | 
24 | 5.08 | 5.03 | c1ccc2c(CNCCCCNCc3ccnc4ccccc34)ccnc2c1 | 
25 | 5.15 | 5.30 | CC(CCC(C)NCc1cccc2ccccc12)NCc1cccc2ccccc12 (stereo not given) | 
26 | 5.19 | 5.08 | c1ccc2c(CNCCCCCNCc3cccc4ccccc34)cccc2c1 | 
27 | 5.22 | 4.68 | COc1ccc(CNCCCCNCc2ccc(OC)cc2)cc1 | 
28 | 5.37 | 5.29 | c1ccc2c(CNCCCNCc3cccc4ccccc34)cccc2c1 | 
29 | 5.49 | 5.55 | COc1ccc(CNCCCCNCc2ccc(OC)c3ccccc23)c2ccccc12 | 
30 | 5.57 | 5.46 | c1ccc2c(CNCCCCNCc3c4ccccc4cc4ccccc34)c3ccccc3cc2c1 | 
31 | 5.60 | 5.68 | c1ccc2cc(CNCCCCNCc3ccc4ccccc4c3)ccc2c1 | 
32 | 5.73 | 5.18 | c1ccc2c(c1)Cc1cc(CNCCCCNCc3ccc4c(c3)Cc3ccccc3-4)ccc1-2 | 
33 | 6.10 | 5.70 | c1ccc(-c2ccc(CNCCCNCc3ccc(-c4ccccc4)cc3)cc2)cc1 | 
34 | 6.32 | 5.89 | c1ccc(-c2ccc(CNCCCCCNCc3ccc(-c4ccccc4)cc3)cc2)cc1 | 
35 | 7.15 | 7.22 | O=C1c2cccc3cccc(c23)C(=O)N1CCNCCCNCCN1C(=O)c2cccc3cccc(c23)C1=O [ELINAFIDE] | 
